High-throughput results deposited in PubChem by several laboratories.
Most compounds without a hit are left out; they make up all but 4.3% or so of the library.
RBBP9 inh: blocks human serine hydrolase RBBP9. 220,000 compounds, 0.2% hits. inhibition, % at 7.94 µM. recombinant RBBP9, FP-Rh probe fluorescence polarization. O75884. AID 1515;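 active means inhibition above the campaign mean of all tested compounds plus 3 SD, cut at about 14% in these data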;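 further: plate controls were DMSO wells with RBBP9 for no effect and wells lacking RBBP9 protein for full effect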
Target sequence (O75884 whole entry, looked up): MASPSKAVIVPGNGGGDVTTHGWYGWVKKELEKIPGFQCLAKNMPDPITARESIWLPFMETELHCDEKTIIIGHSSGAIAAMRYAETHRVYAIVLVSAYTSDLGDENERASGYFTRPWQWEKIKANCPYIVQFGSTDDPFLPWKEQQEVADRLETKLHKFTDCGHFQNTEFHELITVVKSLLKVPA
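System: RBBP9 protein | Quantity: 2.5 µM RBBP9 dispensing solution, before mixing | Reagent: FP-Rh probe, 375 nM dispensing solution | Timing: Enzyme-compound preincubation 30 min, then probe labeling 45 min, 25 °C | Measured by: Fluorescence polarization | Read-out: % inhibition | Replication: One well per compound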
PREPL inh: inhibits the human prolyl oligopeptidase-like enzyme. 320,000 compounds, 0.68% hits. recombinant PREPL, fluorescence polarization activity-based probe. Q4J6C6. inhibition, % at 5.96 µM; in the data active means inhibition above about 43%;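 further: 0% = enzyme with DMSO and 100% = wells lacking enzyme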
UBC13 polyUb: human UBC13 polyubiquitination inhibition | AID 485273 | 330,000 compounds, 0.47% hits | UBC13 polyubiquitin chain formation, TR-FRET | inhibition, % at 20 µM | P61088; in the data active means inhibition above about 45%, passing the limit was not always enough; inconclusive means no clear call, values can overlap the other calls
Target sequence (P61088 whole entry, looked up): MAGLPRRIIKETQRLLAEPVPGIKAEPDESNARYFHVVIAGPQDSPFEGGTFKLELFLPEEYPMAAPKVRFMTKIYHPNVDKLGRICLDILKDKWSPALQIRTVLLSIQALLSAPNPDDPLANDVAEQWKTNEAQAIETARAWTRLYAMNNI
UBC9 SUMO inh: SUMOylation inhibition | P63279 | HTRF SUMOylation assay, SAE1/SAE2 + UBC9, in vitro | inhibition, % at 35 µM | 290,000 compounds, 0.36% hits | AID 2006; in the data active means inhibition above about 50%, passing the limit was not always enough; inconclusive means no clear call, values can overlap the other calls
Target sequence (P63279 whole entry, looked up): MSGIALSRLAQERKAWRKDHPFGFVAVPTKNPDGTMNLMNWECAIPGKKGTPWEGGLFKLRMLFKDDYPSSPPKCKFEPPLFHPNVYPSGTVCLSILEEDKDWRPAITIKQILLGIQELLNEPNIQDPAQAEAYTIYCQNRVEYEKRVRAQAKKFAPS
ALR H2O2 inh: blocks human ALR sulfhydryl oxidase activity; P55789; purified ALR, DTT oxidation, H2O2 HRP-luminol luminescence; inhibition, % (no concentration beside the values); 290,000 compounds, 3.8% hits;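 active means mean replicate inhibition above about 79%, with every replicate also reaching it, limit read from the data; inconclusive means only one of the two criteria met; inactive means mean below limit and not every replicate reaching it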
Rin1 Abl inh: inhibitors of human Rin1-Abl protein interaction; 360,000 compounds, 0.4% hits; inhibition, % at 7.35 µM; TR-FRET Rin1/Abl binding, biochemical; P00519+Q13671; in the data active means inhibition above about 5%, passing the limit was not always enough
Casp3 counter: caspase-3 inhibition (UBC13 counter-screen). inhibition, % at 20 µM. Recombinant caspase-3, Caspase-Glo 3/7 luminescence, 60 min. 1,400 compounds, 4% hits. shares compounds with UBC13 polyUb;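 active means mean inhibition across replicates above about 26%, limit read from the data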;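 further: plate controls were DMSO with caspase-3 for no effect and DMSO wells lacking enzyme for full effect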
UBC13 conf: confirmation of human UBC13 polyubiquitin inhibitors. 1,400 compounds, 68% hits. UBC13 polyubiquitination, TR-FRET, biochemical. inhibition, % at 10 µM. AID 488859. shares compounds with UBC13 polyUb; in the data active means inhibition above about 45%; inconclusive means no clear call, values can overlap the other calls
Rin1 Abl conf: Rin1-Abl interaction inhibition confirmation | inhibition, % at 7.35 µM | 1,300 compounds, 49% hits | TR-FRET Rin1-Abl binding, purified proteins | shares compounds with Rin1 Abl inh
GFP quench: quenches GFP fluorescence, counter-screen for Rin1-Abl inhibitors | shares compounds with Rin1 Abl inh | inhibitors/quenchers counterscreen | inhibition, % at 6.75 µM | 1,300 compounds, 8.5% hits;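 further: ABL1-eGFP fusion protein alone without its partner RIN1-SBP; 0% = protein with vehicle and 100% = wells lacking protein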
GFP quench DR: quenches GFP in dose response, Rin1-Abl counter-screen; IC50, µM; shares compounds with Rin1 Abl inh; 230 tested, under 10 active; GFP fluorescence interference/quenching counterscreen; call rule not given here;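 further: ABL1-eGFP fusion protein alone without its RIN1 binding partner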
* = called active by the depositor; u = inconclusive; x = not tested or not shown. Unless noted, no stated cut-off is given here; in the data, active means inhibition above about 6.5%; inactive means the rest.

SMILES	RBBP9 inh	PREPL inh	UBC13 polyUb	UBC9 SUMO inh	ALR H2O2 inh	Rin1 Abl inh	Rin1 Abl conf	GFP quench	others
O=C(O)c1nc(-c2ccccc2)n(-c2cccc(C(F)(F)F)c2)n1	1.4	-5.7	21.0	1.1	-13.1	3.3	x	x
O=C(OCc1csc(Nc2ccccc2)n1)c1ccc(Cl)cc1	-2.4	3.7	9.5	-22.0	-0.7	2.5	x	x
O=[N+]([O-])c1ccc(Cl)c(CN2CCCCCC2)c1	x	7.5	-2.0	3.3	x	-1.8	x	x
CN1CCN(c2cc(-c3cc(O)c4ncccc4c3)ccn2)CC1	x	11.9	100.5*	x	-10.5	14.1*	17.3*	10.0*	Casp3 counter=14.0;UBC13 conf=102.1*
CC1=NN(c2ccc(Cl)c(C(=O)O)c2)C(=O)C1	5.0	4.7	12.0	90.1*	-18.9	7.2*	-0.5	0.3
CCOC(=O)Cc1csc(NC(=O)c2cccnc2)n1	-1.6	1.2	3.1	16.1	-1.9	1.6	x	x
C#CCOCCOCCOCCNc1nc(N2CCN(C(=O)CCCCCCCCCCNC(=O)Cn3cc(CCCCCN)nn3)CC2)nc(N2CCN(C(=O)CCCCCCCCCCNC(=O)[C@@H](CCSC)n3cc(CCO)nn3)CC2)n1	x	41.3	118.8*	x	-9.4	13.9*	13.5*	0.3	Casp3 counter=-2.2;UBC13 conf=124.7*
Cc1ccc(C)c(C(=O)CN2C(=O)NC3(CCCCCC3)C2=O)c1	x	x	1.8	x	x	2.0	x	x
O=C1CCCC(O)=C1N=Nc1ccc(C(=O)O)cc1	-4.9	20.9	-10.9	25.6	x	6.7*	2.2	3.2
CCOc1ccc(NC(=O)CN2CCN(CC(=O)c3ccc(OC)c(OC)c3)CC2)cc1	-3.9	9.2	-5.9	10.2	-18.0	-0.3	x	x
CC1(C)CCN2CCC(C)(C)c3c(O)ccc1c32	x	16.6	-19.5	14.4	31.0	7.6*	1.6	1.0
CCOC(=O)CC1ON(C)C(=O)N1c1ccc(Cl)cc1Cl (centres undefined)	-9.2	2.8	2.3	17.9	x	7.0*	0.2	-2.1
CCC(=O)N1CCCC(C)(C(=O)Nc2ccc(C)c(C)c2)C1 (centres undefined)	x	x	x	x	x	-3.6	x	x
Cc1cc(SCC(=O)O)nc2ccccc12	1.8	-7.3	6.6	-10.9	-9.9	-9.7	x	x
O=C(NC1CCCCC1)c1cccnc1C(=O)O	-5.7	15.7	6.6	24.0	-0.8	5.9*	1.8	0.0
O=C(CSCC(=O)N1CCCCC1)Nc1nc(-c2ccc(Cl)s2)cs1	-10.9	42.3	14.7	27.3	8.0	-2.6	x	x
CCOc1ccc(C(C(=O)NCC2CCCO2)N(C(=O)c2snc(C(N)=O)c2N)c2ccc3c(c2)OCCO3)cc1 (centres undefined)	x	-7.5	68.8*	-8.6	x	16.0*	23.1*	-0.1	Casp3 counter=2.5;UBC13 conf=64.0*
CC1(C(=O)NCc2ccccc2Br)CCN1C(=O)Cc1ccc(-c2ccccc2)cc1 (centres undefined)	x	x	x	x	x	0.9	x	x
O=C1/C(=C/C=C/c2ccco2)SC(=S)N1NS(=O)(=O)c1ccccc1	6.0	12.6	51.3*	60.0*	u	12.5*	4.6	25.7*	Casp3 counter=3.3;UBC13 conf=1.9
